Test [1] has as its system HEK293. The experiment in a line: Antiproliferative activity against human HEK293 cells after 2 days by MTT assay. It counts as cell-based. To be noted: HEK293, 48 h. An outline of the steps: (§1)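 Cells (5×10^3 per well) in DMEM with 10% FBS, glucose, glutamine and antibiotics were exposed to serial dilutions (stocks in DMSO) for 2 days at 37 °C, 5% CO2. MTT was added for 3 h, formazan was dissolved in DMSO and absorbance read at 490 nm. Viability was taken as % of untreated cells. IC50 was read graphically from three independent experiments.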

In test [2] the test system is HT-29. The experiment in a line: Antiproliferative activity against human HT-29 cells after 2 days by MTT assay. It counts as functional, cell-based. To be noted: HT-29, 48 h. An outline of the steps: as §1
In general terms: Formazan colour is commonly taken as a measure of viable cells.

For test [3], the system named is HeLa. Kind of test: Antiproliferative activity against human HeLa cells after 2 days by MTT assay. In kind it is functional, cell-based. The note with it: 48 h. An outline of the steps: as §1
In test [4] the test system is HT-29. The experiment in a line: Induction of apoptosis in human HT-29 cells assessed as viable cells at 0.5 nM after 48 hrs by Annexin V-FITC staining-based flow cytometric analysis (reference value: 82 +/- 1%). In kind it is functional. To be noted: HT-29, 48 h, read-out: Activity. (In general: Flow cytometry measures light scatter and fluorescence of single cells or particles in a stream.)

Test [5] deals with HT-29. Kind of test: Induction of apoptosis in human HT-29 cells assessed as apoptotic cells at 0.5 nM after 48 hrs by Annexin V-FITC staining-based flow cytometric analysis (reference value: 13 +/- 3%). In kind it is functional.
Test [6] deals with HT-29. Kind of test: Effect on c-MYC gene expression in human HT-29 cells assessed as c-MYC level at 0.5 nM after 48 hrs by RT-qPCR analysis. It counts as functional. Summed up: (§2)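 HT-29 cells at 70–80% confluence were seeded at 1.5×10^5 per well and left 24 h, then treated 48 h, with DMSO as control. Total RNA was extracted and VEGF-A, c-Myc and hTERT were quantified by TaqMan qPCR, normalized to β-actin and to living cell number. Results are % expression versus control, at least three measurements.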

Test [7] deals with HT-29. The experiment in a line: Induction of apoptosis in human HT-29 cells assessed as necrotic cells at 0.5 nM after 48 hrs by Annexin V-FITC staining-based flow cytometric analysis (reference value: 2 +/- 6%). In kind it is functional.
For test [8], the system named is HT-29. The experiment in a line: Effect on c-MYC protein expression in human HT-29 cells assessed as c-MYC level at 0.5 nM after 48 hrs by ELISA. It counts as functional. Summed up:
(§3)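 HT-29 cells (1.5×10^5 per well, 24 h pre-culture) were treated 48 h and washed in PBS. They were lysed in Tris pH 7.4 buffer with detergents, phosphatase inhibitors, PMSF and protease inhibitors. Lysates were adjusted to 200 µg/mL protein (Bradford) and total c-Myc or VEGFR-2 was measured by sandwich ELISA kit. Values are % of DMSO control, ≥3 measurements.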
For orientation: ELISA stands for enzyme-linked immunosorbent assay.

Test [9] has as its system HT-29. Kind of test: Effect on VEGFR2 protein expression in human HT-29 cells assessed as VEGFR2 level at 0.5 nM after 48 hrs by ELISA. In kind it is functional. Summed up: as §3
Test [10] relates to HT-29. The experiment in a line: Effect on VEGF gene expression in human HT-29 cells assessed as VEGF level at 0.5 nM after 48 hrs by RT-qPCR analysis. It counts as functional. Summed up:
as §2

Test [11] deals with HT-29. Kind of test: Effect on hTERT gene expression in human HT-29 cells assessed as hTERT level at 0.5 nM after 48 hrs by RT-qPCR analysis. It counts as functional. Summed up:
as §2

Test [12] deals with HT-29. The experiment in a line: Effect on VEGF protein expression in human HT-29 cells assessed as secreted VEGF level in culture media at 0.5 nM after 48 hrs by ELISA.
The subject of test [13] is MCF7. Kind of test: Antiproliferative activity against human MCF7 cells after 2 days by MTT assay. In kind it is functional, cell-based. To be noted: MCF7, 48 h. An outline of the steps: as §1
Test [14] has as its system HT-29. The experiment in a line: Induction of apoptosis in human HT-29 cells assessed as necrotic cells at 500 nM after 48 hrs by Annexin V-FITC staining-based flow cytometric analysis (reference value: 2 +/- 6%). In kind it is functional.
In test [15] the test system is HT-29. Kind of test: Induction of apoptosis in human HT-29 cells assessed as viable cells at 500 nM after 48 hrs by Annexin V-FITC staining-based flow cytometric analysis (reference value: 82 +/- 1%). It counts as functional. The note with it: HT-29, 48 h, read-out: Activity.
The test system of test [16] is HT-29. Kind of test: Induction of apoptosis in human HT-29 cells assessed as apoptotic cells at 500 nM after 48 hrs by Annexin V-FITC staining-based flow cytometric analysis (reference value: 13 +/- 3%). In kind it is functional.
Test [17] relates to HT-29. The experiment in a line: Induction of apoptosis in human HT-29 cells assessed as viable cells at 2000 nM after 48 hrs by Annexin V-FITC staining-based flow cytometric analysis (reference value: 82 +/- 1%). It counts as functional. The note with it: HT-29, 48 h, read-out: Activity.
Test [18] concerns HT-29. The experiment in a line: Induction of apoptosis in human HT-29 cells assessed as necrotic cells at 2000 nM after 48 hrs by Annexin V-FITC staining-based flow cytometric analysis (reference value: 2 +/- 6%). In kind it is functional.
In test [19] the test system is HT-29. Kind of test: Induction of apoptosis in human HT-29 cells assessed as apoptotic cells at 2000 nM after 48 hrs by Annexin V-FITC staining-based flow cytometric analysis (reference value: 13 +/- 3%). It counts as functional.

One may read the IC50 as the concentration that gives 50% inhibition. The low end stands for inhibition by little substance, the high end for a need for much substance. Consider `COc1cc2c(c(OC)c1OC)-c1ccc(OC)c(=O)cc1[C@@H](NC(=O)Nc1ccccc1Cl)CC2`, for which the IC50 is 0.7 nM in test [1], 0.8 nM in test [2], 1.2 nM in [3] and 1.3 nM in [13]. For the same molecule, in [4], the viability at 0.0005 µM was 58%. Besides, the Activity is recorded as 41% in test [5]; 25% in test [6]; 1% in test [7]; 51% in test [8]; 38% in [9]; 30% in test [10]. The Activity in [11] worked out at 46%; in [12] it was 34%.
`CCc1cccc(CC)c1NC(=O)N[C@H]1CCc2cc(OC)c(OC)c(OC)c2-c2ccc(OC)c(=O)cc21`: the IC50 in test [1] is 801 nM; in test [2], 838 nM; in [3] it was 304 nM; in test [13] it was 185 nM. Also, the Activity in [14] was determined as 1%; in test [16], 32%. Also, the viability at 0.5 µM in test [15] was found to be 67%.
Take `COc1cc2c(c(OC)c1OC)-c1ccc(OC)c(=O)cc1[C@@H](NC(=O)Nc1ccc(C)cc1Cl)CC2`: the IC50 in test [1] is 3 nM; in test [2], 0.71 nM; in test [3] it was 3 nM; in [13] it was 0.9 nM. Besides, the viability at 2 µM in test [17] came to 66%. Moreover, the Activity came out at 85% in test [6]; 112% in test [8]; 45% in test [9]; 70% in [10]; 80% in test [11]; 75% in test [12]. Also, the values for the Activity in test [18] and in test [19] were 1% and 33%, respectively.
